# HIV Env fusion: inhibitors of HIV-1 Env-driven cell-cell fusion, primary screen, HeLa-JRFL effector, CEM21 target cells, luciferase; inhibition, % at 12.3 µM; actives 1.1% (n = 360,000); AID 651610, 2012;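 active means mean replicate inhibition score of at least 50 and every replicate individually at or above 50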
# miR122 inh: miR-122 Renilla sensor signal increase in Huh7, primary screen, miR-122 inhibitor project, cell-based, single point, plate reader | actives 0.3% (n = 340,000) | activation (reporter increase), % at 12.5 µM | Huh7 miR-122 Renilla luciferase sensor, 48 h; neutral wells = 0, positive control = 100;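 active means mean replicate activation score at least 90 and every replicate individually at or above 90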;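 further: higher luciferase means less miR-122 activity so hits act as miR-122 inhibitors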
# FN deposition inh: inhibitors of fibronectin matrix deposition, primary screen, AH1F cells, Alexa488-fibronectin fluorescence, plate reader; AH1F fibroblasts, overnight; inhibition, % at 12.6 µM; actives 0.086% (n = 350,000);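 active means mean inhibition across replicates of 30% or more, regardless of how many single replicates reach that level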
#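 material = AH1F fibroblast monolayer depositing Alexa488-labelled fibronectin into matrix | amount = 10000 AH1F cells/well | buffer or medium = DMEM plus 2% serum, read in PBS | incubation = 1 h cell adhesion before compound, then overnight fibronectin incubation | detection = fluorescence at 485 nm excitation, 525 nm emission | evaluation = percent inhibition as loss of matrix-bound fibronectin fluorescence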
# S100A4 MyoIIA: inhibitors of S100A4-myosin IIA peptide binding, primary screen, biochemical, fluorescence polarization, TAMRA-MyoIIA peptide. actives 0.14% (n = 360,000). Protein S100-A4 (Homo sapiens), P26447. inhibition, % at 10.7 µM;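 active means mean inhibition of at least 70% across replicates, with every replicate also reaching that level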
# Target sequence (P26447 whole entry, looked up): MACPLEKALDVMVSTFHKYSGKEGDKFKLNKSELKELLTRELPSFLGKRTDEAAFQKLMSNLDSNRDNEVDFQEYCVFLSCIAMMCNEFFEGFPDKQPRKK
#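 Test system: S100A4 monomer protein; Medium: HEPES pH 7.2 with CaCl2, KCl, NaCl, DTT, Triton; Probe or stimulus: TAMRA-labelled myosin IIA heavy-chain peptide probe, 5 nM; Doses: one dose per compound; Times: polarization read 5 min after assay mix addition, stable 5–60 min; Benchmarks: neutral control DMSO, positive control TFP.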
# rRNA inh HTS: reduced GFP signal of wild-type E. coli, primary screen, bacterial rRNA inhibitor project, GFP/RFP fluorescence, OD600, single point. E. coli WT GFP vs humanized-ribosome RFP mutants, 24 h; stronger effect = lower value; DMSO median 0, no signal -100. GFP signal change (wild-type ribosome), % (no concentration beside the values). actives 1.6% (n = 350,000). AID 720706, 2013;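 active means significant combined selectivity score with lowered wild-type GFP, culture density cut under 30%, mutant RFP and density less affected; inactive means any of these conditions unmet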
# Vif imaging: HIV Vif self-association inhibitors, primary screen, imaging, HEK293T, single point. HEK293T cells, Vif self-association by quenched fluorescence, 24 h. inhibition, % at 7.49 µM. actives 0.35% (n = 340,000). AID 602346, 2012; in the data active means inhibition above about 50%, passing the limit was not always enough
# A number is an active result; n = inactive; x = not tested or not shown; [ ] = dose if it differs, or a comment. Compounds with a hit are over-represented: about 2.6% of the library has one in this group of screens.
SMILES,HIV Env fusion,miR122 inh,FN deposition inh,S100A4 MyoIIA,rRNA inh HTS,Vif imaging
CO[C@@H]1CC[C@H]2CCOc3c(C#N)cccc3C(=O)N(C)C[C@H](C)C(=O)N(C)C[C@H]1O2,n,x,n,122.4,n,x
CC1CCN(C(=O)CN(c2ccc3c(c2)OCCO3)S(=O)(=O)c2ccccc2)CC1,n,104,n,n,n,n
COP(=O)(CN(Cc1ccccc1)C(=S)Nc1c(C)cccc1C)OC,n,x,n,n,n,n
CCc1ccccc1Nc1nc(N)nc(CSCC(=O)Nc2ccc(C)c(C)c2)n1,71.3,n,n,n,n,n
O=C(O)C[C@@H]1C=C[C@@H](NC(=O)Nc2ccccc2)[C@H](CO)O1,58[16.7 µM],x,n,n,n,x
CN1C(=O)c2cc(NC(=O)c3ccccc3Cl)ccc2OC[C@@H]2O[C@H](CC(=O)O)CC[C@@H]21,x,n,n,n,n,x
Cc1cc(S(=O)(=O)Nc2cccc(Cl)c2)c(C)s1,n,n,n,n,n,n
C[C@H]1CN([C@@H](C)CO)S(=O)(=O)c2ccc(C#CCN(C)C)cc2O[C@H]1CN(C)C(=O)C1CCCCC1,n,n,n,n,n,x
C[C@@H]1CCCCO[C@@H](CN(C)Cc2ccc(C(F)(F)F)cc2)[C@H](C)CN([C@H](C)CO)C(=O)c2cc(NC(=O)Nc3ccc(F)cc3)ccc2O1,59.9[16.7 µM],n,n,n,n,x
Cc1ccc(S(=O)(=O)c2c(N)n(CCC(C)C)c3nc4ccccc4nc23)cc1,80.8,n,n,x,x,n
CO[C@@H]1CN(C)C(=O)c2cc(NC(C)=O)ccc2OC[C@H](C)N(CCc2ccccc2)C[C@@H]1C,x,n,n,n,n,x
CCN(CC)c1ccc(NC(=O)c2ccccn2)cc1S(=O)(=O)Nc1ccccc1OC,n,124.5,x,n,n,n
C[C@@H]1CN([C@H](C)CO)C(=O)c2cc(C#Cc3ccncc3)cnc2O[C@H]1CN(C)C(=O)c1ccccc1F,n,n,n,n,n,x
Cc1ccc(S(=O)(=O)N2CCOCC2)cc1NC(=O)COC(=O)c1cccnc1Cl,n,x,n,n,n,n
O=C(C[C@H]1C=C[C@@H](NC(=O)C2CCOCC2)[C@H](CO)O1)Nc1ccccc1,x,x,x,n,n,x
CCc1ccc([C@@H]2CC(=O)[C@@H]3CN(S(=O)(=O)c4ccc(Cl)cc4)[C@H](c4ccc(C)cc4)C[C@@H]3N2S(=O)(=O)c2ccc(C)cc2)cc1,x,n,n,n,n,n
CC(C)C(=O)Nc1ccc2c(c1)C(=O)N(C)[C@H]1CC[C@H](CC(=O)Nc3cccc(F)c3)O[C@@H]1CO2,x,n,n,78,n,x
O=S(=O)(NCc1ccco1)c1ccc2ccccc2c1,n,95,n,n,n,n
COC(=O)C[C@@H]1CC[C@H]2[C@@H](COC[C@@H](O)CN2CCC(F)(F)F)O1,n,n,n,x,n,x
CC1CCCN(C(=O)c2ccc3c(=O)n(C4CCCC4)c(=S)[nH]c3c2)C1 (stereo unspecified),n,n,x,n,n,n
O=C(C[C@@H]1CC[C@@H]2[C@H](COC[C@@H](O)CN2C(=O)Nc2ccccc2)O1)NCc1ccncn1,n,n,n,n,n,x
O=C(COC(=O)c1ccc(O)cc1)Nc1ccc(OC(F)F)cc1,n,n,n,n,n,n
CCOC(=O)[C@]12CCCC=C1N(Cc1cccc3ccccc13)C(=O)[C@H](CC(=O)NCc1ccc(OC)c(OC)c1)C2,56,x,n,n,x,x
COc1ccc(-c2cn[nH]c2-c2ccc(OCc3ccc([N+](=O)[O-])cc3)cc2O)cc1,73.0,x,n,n,n,n
CC1(C)CC(=O)C=C(c2cccc3c2oc2ccccc23)C1,72,n,n,n,n,n
O=C(CCNS(=O)(=O)c1ccccc1)N1CCCCCCC1,66,x,n,n,n,n

# Screens deposited in PubChem by Broad Institute.
